Bioassay records as filed in PubChem.
SENP8 block-1: SENP8 protease inhibitors, primary screen, biochemical, luminescence. AID 2540, 2010. purified SENP8, Z-RLRGG-aminoluciferin cleavage. inhibition, % at 10 µM. 330,000 compounds, 1.2% hits; in the data active means inhibition above about 50%
Platelet DG rel: inhibitors of platelet dense granule secretion, primary screen, cell-based, MLPCN, human platelets. human platelet-rich plasma, SFLLRN dense granule ATP release, luminescence. inhibition, %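 (compounds screened at 7.5 µM in platelet-rich plasma)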. 300,000 compounds, 0.22% hits. AID 1663, 2009;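 active means mean replicate score, as percent of positive control, at or above 50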
SENP8 block-2: human SENP8 protease inhibitors, primary screen, biochemical, fluorescence, Nedd8 protein substrate, uHTS. Sentrin-specific protease 8 (Homo sapiens), Q96LD8. recombinant SENP8. inhibition, % at 20 µM. 360,000 compounds, 0.64% hits. AID 602440, 2012; in the data active means inhibition mostly above about 40%, no sharp cut-off; inactive means mostly below about 27%
SENP1 FRET inh: human SENP1 catalytic domain inhibitors, primary screen, biochemical, FRET, uHTS | Sentrin-specific protease 1 (Homo sapiens), Q9P0U3 | recombinant SENP1 catalytic domain, CyPet-SUMO1-YPet FRET cleavage | inhibition, % at 10 µM | 360,000 compounds, 0.21% hits;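 active means inhibition at least 30% at 10 µM, raw YFP signal under a set limit, fluorescence ratio 0.5 to 1.5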;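 further: 0% = enzyme with DMSO and 100% = no enzyme wells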
Target sequence (Q9P0U3 419-644 limits assumed): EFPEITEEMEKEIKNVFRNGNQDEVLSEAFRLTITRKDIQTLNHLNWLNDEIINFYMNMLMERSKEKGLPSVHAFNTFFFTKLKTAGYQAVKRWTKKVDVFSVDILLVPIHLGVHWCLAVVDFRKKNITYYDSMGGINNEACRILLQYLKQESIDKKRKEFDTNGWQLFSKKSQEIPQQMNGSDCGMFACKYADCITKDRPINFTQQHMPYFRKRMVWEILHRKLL
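Assay system – human recombinant His6-tagged SENP1 catalytic domain enzyme · Input – SENP1 enzyme, 20 pM final · Buffer or medium – Tris pH 8 buffer plus EDTA, NaCl, BME, BSA, NP40, catalase · Schedule – 50 min reaction at room temperature · Technique – FRET read of cyan and yellow fluorescence · Control set – no-enzyme wells low, DMSO-plus-enzyme wells high control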
SENP7 block: SENP7 protease inhibitors, primary screen, biochemical, luminescence, uHTS. Sentrin-specific protease 7 (Homo sapiens), Q9BQF6. recombinant SENP7, Z-RLRGG-aminoluciferin luminescence, 40 min. inhibition, % at 5 µM. 330,000 compounds, 1.5% hits;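 active means inhibition above about 50% at the single test dose, limit read from the data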;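 further: plate controls were DMSO with enzyme for no effect and no enzyme buffer wells for full effect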
SENP6 block: SENP6 protease inhibitors, primary screen, biochemical, luminescence, uHTS. Sentrin-specific protease 6 (Homo sapiens), Q9GZR1. AID 2599, 2010. 330,000 compounds, 1.8% hits. Recombinant SENP6 catalytic domain, aminoluciferin luminescence. inhibition, % at 10 µM;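 active means inhibition above about 50% at the single tested dose, limit read from the data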;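 further: plate controls were DMSO wells with enzyme for no effect and DMSO wells lacking enzyme for full effect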
Target sequence (Q9GZR1 628-1112 limits assumed): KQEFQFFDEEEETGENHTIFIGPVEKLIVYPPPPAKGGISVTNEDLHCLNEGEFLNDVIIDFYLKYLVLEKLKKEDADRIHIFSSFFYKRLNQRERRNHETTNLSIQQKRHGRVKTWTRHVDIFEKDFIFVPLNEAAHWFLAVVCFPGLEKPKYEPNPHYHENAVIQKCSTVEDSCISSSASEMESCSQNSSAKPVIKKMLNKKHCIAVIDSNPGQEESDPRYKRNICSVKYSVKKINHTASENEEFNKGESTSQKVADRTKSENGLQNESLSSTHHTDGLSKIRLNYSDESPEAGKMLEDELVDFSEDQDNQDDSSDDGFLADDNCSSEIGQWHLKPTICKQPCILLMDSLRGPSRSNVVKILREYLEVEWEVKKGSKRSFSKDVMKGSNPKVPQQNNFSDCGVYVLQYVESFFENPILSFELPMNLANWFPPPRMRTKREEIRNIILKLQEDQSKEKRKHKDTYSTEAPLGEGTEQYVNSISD
SENP1 conf: human SENP1 catalytic domain inhibitors, confirmation, biochemical, FRET endpoint, single concentration | inhibition, % at 10 µM | 520 compounds, 34% hits | recombinant SENP1, CyPet-SUMO1-YPet FRET cleavage | shares compounds with SENP1 FRET inh; in the data active means inhibition mostly above about 35%, no sharp cut-off; inactive means mostly below about 32%;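 further: 0% = enzyme with DMSO and 100% = no enzyme control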
SENP1 kin conf: human SENP1 catalytic domain inhibitors, confirmation, biochemical, kinetic FRET, single concentration; shares compounds with SENP1 FRET inh; recombinant SENP1, CyPet-SUMO1-YPet FRET kinetic cleavage; inhibition, % at 10 µM; 520 compounds, 26% hits; in the data active means inhibition mostly above about 32%, no sharp cut-off; inactive means mostly below about 29%;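 further: 0% = DMSO with enzyme and 100% = no enzyme substrate only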
The depositor's hits bear a star; i = inactive; nt = not tested or not shown; ! = not active in a repeat. Shown are actives, neighbours in structure and some others; about 2.6% of the full set was active somewhere.

SMILES | SENP8 block-1 | Platelet DG rel | SENP8 block-2 | SENP1 FRET inh | SENP7 block | SENP6 block | SENP1 conf | SENP1 kin conf
O=C(NCCc1ccccc1)c1ccc(S(=O)(=O)N2CCCC2)cc1 | -15 | nt | 12 | 2 | -7 | -15 | nt | nt
Cc1c(C)n(C)c2ccc(C(=O)NCCN3CCOCC3)cc12 | -2 | 10 | -174 | -4 | 2 | 4 | nt | nt
CCOc1ccc(OCC(=O)Nc2cc(Cl)ccc2-n2cncn2)cc1 | nt | nt | 5 | -4 | nt | nt | nt | nt
Cn1c(=O)oc2cc(S(=O)(=O)Nc3cccc4c3CCCC4)ccc21 | -6 | -2 | 17 | 33* | 0 | -5 | 13 | 17
CCOC(=O)NC(=O)CSc1nc(C)cc(C(F)(F)F)c1C#N | -2 | -2 | -3 | 39* | -7 | -10 | 9 | 13
COc1cc(-c2cnc3c(NC(C)=O)cc(-c4ccc(N5CCN(C)CC5)cc4)cn23)cc(OC)c1OC | nt | nt | i | 34* | nt | nt | 12 | -1
Cc1sc(Nc2ccc([N+](=O)[O-])cc2)nc1-c1c(C)n(C)n(-c2ccccc2)c1=O | -2 | 3 | 23 | 38* | -3 | 6 | 19 | 14
NC(=S)c1cc2cc(Br)ccc2oc1=O | -6 | 3 | 22 | 45* | 3 | -15 | 67* | 51*
Cc1ccc(C(=O)Nc2cccnc2Cl)cc1Cl | 4 | -6 | 13 | 2 | 3 | 25 | nt | nt
N#CC1=C(N2CCCCC2)c2cc3c(n2C1=O)CCCC3 | 1 | 5 | 20 | 51* | 2 | -6 | 23 | 11
Cc1ccc2c(c1)C(=C(C#N)C#N)CCN2 | nt | nt | -24 | 36* | nt | nt | 52* | 33*
COCCNC(=O)c1cccc2c1C(=O)c1ccc(N3CCOCC3)cc1S2(=O)=O | -9 | nt | 21 | 73* | -18 | -7 | 58* | 40*
NC(=O)N/N=C/c1ccc(N2CCOCC2)s1 | 1 | 8 | -389 | 47* | 11 | 5 | 75* | 52*
N#CCSc1ccccc1NC(=O)COc1ccc(-c2nnco2)cc1 | -4 | nt | -15 | 34* | 8 | -1 | 3 | 10
Cc1ccc(S(=O)(=O)CC(=O)Nc2ncc([N+](=O)[O-])s2)cc1 | 0 | -6 | 8 | -15 | 13 | 7 | nt | nt
Cc1ccc(C(=O)NCCn2c(N)c(C#N)c3nc4ccccc4nc32)cc1 | 10 | 7 | -272 | -28 | 34 | 43 | nt | nt
O=C(N1CCOCC1)N1CCC(n2nnc3cc(F)ccc32)CC1 | 4 | 1 | 16 | 30* | -2 | 31 | 29 | 14
Cc1ccc(C2C(N)C(=O)N2c2ccc(C)cc2)cc1 (centres undefined) | -1 | 8 | 6 | 1 | 5 | -24 | nt | nt
O=C(/C=C/c1ccco1)Nc1ccc(C(=O)N2CCOCC2)cc1 | -5 | -2 | 7 | 0 | 1 | 14 | nt | nt
O=[N+]([O-])c1ccc2c(c1)nnn2-c1ccccc1 | -13 | 11 | 8 | 1 | 3 | -22 | nt | nt
O=C1C=Cc2ccccc2/C1=C/c1[nH]c(=O)[nH]c1O | 2 | 0 | -302 | 60* | -2 | 2 | 104* | 76*
Cn1c(=O)c2[nH]c(-c3ccccc3)c(O)c2n(C)c1=O | -9 | 5 | -100 | 60* | 3 | -9 | 56* | 54*
CCCNC(=O)c1n[nH]c2c1CC(C(C)(C)CC)CC2 (centres undefined) | 1 | nt | 16 | 1 | -6 | 2 | nt | nt
Cc1cc(C)c2cc(C#N)c(SCC(=O)NCc3ccco3)nc2c1 | 14 | -13 | -63 | 41* | 8 | 20 | 3 | 16
COC(=O)C1=C(C)N(Cc2ccco2)C(=O)/C1=C\c1ccc(N(C)C)cc1 | 1 | -4 | -5 | 46* | 7 | -6 | 23 | 17
SMILES | SENP8 block-1 | Platelet DG rel | SENP8 block-2 | SENP1 FRET inh | SENP7 block | SENP6 block | SENP1 conf | SENP1 kin conf
O=C1CC(c2ccccc2)Cc2nc3nc(C(F)(F)F)nn3cc21 (centres undefined) | 4 | 6 | 10 | 63* | 4 | -3 | 9 | 10
CCCc1nc(SCC(=O)c2ccc3c(c2)NC(=O)CO3)[nH]c(=O)c1CC | nt | nt | 5 | 0 | nt | nt | nt | nt
NC(=O)CCCn1c(C(=O)c2cc(Cl)c(N)c(Cl)c2)c2ccc([N+](=O)[O-])cc2[n+]1[O-] | -2 | -3 | 20 | 30* | -4 | -5 | 20 | 3
CC(=O)N1CCN(c2ccc(NC(=S)NC(=O)/C=C/c3ccccc3)cc2)CC1 | 0 | -6 | nt | nt | 4 | -7 | nt | nt
COC(=O)/C=C1\S/C(=N/NC(=O)c2ccc(OC)cc2)NC1=O | 2 | 1 | 3 | 54* | -4 | 8 | 7 | 8
CN1Cc2c(N)cccc2C(c2ccccc2)C1 (centres undefined) | 1 | 3 | 30 | 74*! | 7 | 6 | 67* | 45*
O=C(CN1C(=O)/C(=C\C=C\c2ccccc2)SC1=S)Nc1ccc(F)cc1 | -7 | -10 | 16 | 66* | -6 | 7 | 63* | 41*
CCOc1ccc(/C=N/O)cc1 | 8 | 1 | 10 | 1 | -3 | -7 | nt | nt
CCC(=O)c1ccc(OCC(=O)OCC(=O)NC2CCCCCCC2)cc1 | -8 | 3 | -8 | 1 | -6 | -11 | nt | nt
O=C(/C=C/c1ccncc1)c1ccc2c(c1)OCCO2 | -4 | -3 | 2 | 2 | 3 | -7 | nt | nt
COc1ccc(-c2cc3nc4n(c(=O)c3s2)CCCCC4)cc1 | 30 | 0 | -403 | 0 | 18 | 46 | nt | nt
O=[N+]([O-])c1ccc(-c2nc(-c3ccncc3)no2)cc1 | 2 | -23 | 38 | 0 | 6 | 10 | nt | nt
C=CCNc1nc(-c2ccc([N+](=O)[O-])cc2)cs1 | 0 | 0 | 20 | 50* | 8 | 15 | 29 | 16
